Measured values from ChEMBL document CHEMBL2406932, “Heteroaromatic and aniline derivatives of piperidines as potent ligands for vesicular acetylcholine transporter” (J Med Chem, 2013).

Columns and labels:
PC-12 [1] = experiment: Selectivity ratio, ratio of Ki for sigma 2 receptor in rat liver homogenates to Ki for human VAChT expressed in rat PC12 cells; assay type: cell-based
PC-12 [2] = experiment: Selectivity ratio, ratio of Ki for sigma 1 receptor in guinea pig brain homogenates to Ki for human VAChT expressed in rat PC12 cells; assay type: cell-based
[3] = Displacement of [3H]DTG from sigma 2 receptor in rat liver membrane homogenates after 120 mins by scintillation counting analysis; assay type: cell membranes
Summary of the method: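 Rat liver membrane homogenate (~300 µg protein) with ~5 nM [3H]DTG plus 1 µM (+)-pentazocine to block sigma-1 sites, 120 min at room temperature, pH 7.4 Tris buffer. Nonspecific binding taken with 10 µM haloperidol. Filtration and scintillation counting.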

[4] = target: Sigma non-opioid intracellular receptor 1 (Cavia porcellus, UniProt Q60492); experiment: Displacement of (+)- [3H]pentazocine from sigma 1 receptor expressed in guinea pig brain membrane homogenates by scintillation counting analysis; assay type: cell membranes
Sequence of Sigma non-opioid intracellular receptor 1 (Q60492 whole entry): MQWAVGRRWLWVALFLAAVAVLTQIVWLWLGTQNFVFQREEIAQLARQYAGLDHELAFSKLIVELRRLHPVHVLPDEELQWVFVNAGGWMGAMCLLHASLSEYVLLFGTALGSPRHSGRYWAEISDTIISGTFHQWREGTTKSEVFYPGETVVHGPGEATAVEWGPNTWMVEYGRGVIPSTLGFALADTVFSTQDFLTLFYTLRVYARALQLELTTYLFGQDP

[5] = tested as the 11C-labelled form

## O=C(c1ccccc1)C1CCN([C@@H]2Cc3ccccc3C[C@H]2O)CC1 (racemic)
PC-12 [1]
  Ratio Ki: 74
PC-12 [2]
  Ratio Ki: 51
[3]
  Ki: 320 nM

## Cc1ccc(C(=O)C2CCN([C@@H]3Cc4ccccc4C[C@H]3O)CC2)cn1 (racemic)
[4]
  Ki: 2120 nM
[3]
  Ki: 3770 nM

## O=C(c1ccc(F)nc1)C1CCN([C@@H]2Cc3ccccc3C[C@H]2O)CC1 (racemic)
PC-12 [1]
  Ratio Ki: 67
[4]
  Ki: 682 nM
PC-12 [2]
  Ratio Ki: 26
[3]
  Ki: 1750 nM

## O=C(c1ccc(OCCF)nc1)C1CCN([C@@H]2Cc3ccccc3C[C@H]2O)CC1 (racemic)
PC-12 [1]
  Ratio Ki: 49
[4]
  Ki: 2120 nM
PC-12 [2]
  Ratio Ki: 56
[3]
  Ki: 1860 nM

## Cn1c(C(=O)C2CCN([C@@H]3Cc4ccccc4C[C@H]3O)CC2)cccc1=O (racemic)
PC-12 [1]
  Ratio Ki: 18
[4]
  Ki: 2160 nM
PC-12 [2]
  Ratio Ki: 12
[3]
  Ki: 3340 nM

## CNc1ccc(C(=O)C2CCN([C@@H]3Cc4ccccc4C[C@H]3O)CC2)cc1 (racemic)
PC-12 [1]
  Ratio Ki: 2000
[4]
  Ki: 305 nM
PC-12 [2]
  Ratio Ki: 100
[3]
  Ki: 6180 nM

## COc1cccnc1C(=O)C1CCN([C@@H]2Cc3ccccc3C[C@H]2O)CC1 (racemic)
PC-12 [1]
  Ratio Ki: 13
[4]
  Ki: 21000 nM
PC-12 [2]
  Ratio Ki: 170
[3]
  Ki: 1560 nM

## Cn1ccc(C(=O)C2CCN([C@@H]3Cc4ccccc4C[C@H]3O)CC2)c1 (racemic)
[4]
  Ki: 3040 nM
[3]
  Ki: 7710 nM

## O=C(c1cncc(F)c1)C1CCN([C@@H]2Cc3ccccc3C[C@H]2O)CC1 (racemic)
PC-12 [1]
  Ratio Ki: 170
[4]
  Ki: 709 nM
PC-12 [2]
  Ratio Ki: 70
[3]
  Ki: 1690 nM

## CN(C)c1ccc(C(=O)C2CCN([C@@H]3Cc4ccccc4C[C@H]3O)CC2)cc1 (racemic)
PC-12 [1]
  Ratio Ki: 4400
[4]
  Ki: 40.9 nM
PC-12 [2]
  Ratio Ki: 44
[3]
  Ki: 4080 nM

## Cn1cccc1C(=O)C1CCN([C@@H]2Cc3ccccc3C[C@H]2O)CC1 (racemic)
PC-12 [1]
  Ratio Ki: 140
[4]
  Ki: 1300 nM
PC-12 [2]
  Ratio Ki: 71
[3]
  Ki: 2550 nM

## O=C(c1cccnc1)C1CCN([C@@H]2Cc3ccccc3C[C@H]2O)CC1 (racemic)
PC-12 [1]
  Ratio Ki: 130
[4]
  Ki: 12900 nM
PC-12 [2]
  Ratio Ki: 540
[3]
  Ki: 3030 nM

## O=C(c1ccc(F)cc1)C1CCN([C@@H]2Cc3ccccc3C[C@H]2O)CC1 (relative stereo)
[3]
  Ki: 251 nM

## O=C(c1cccnc1F)C1CCN([C@@H]2Cc3ccccc3C[C@H]2O)CC1 (racemic)
PC-12 [1]
  Ratio Ki: 280
[4]
  Ki: 1300 nM
[3]
  Ki: 3530 nM

## O=C(c1ncccc1OCCF)C1CCN([C@@H]2Cc3ccccc3C[C@H]2O)CC1 (racemic)
PC-12 [1]
  Ratio Ki: 4
[4]
  Ki: 20000 nM
PC-12 [2]
  Ratio Ki: 260
[3]
  Ki: 303 nM

## CNc1ccc(C(=O)C2CCN([C@H]3Cc4ccccc4C[C@@H]3O)CC2)cc1
PC-12 [1]; [5]
  Ratio Ki: 14700
PC-12 [2]; [5]
  Ratio Ki: 1270

## Cn1cccc1C(=O)C1CCN([C@@H]2Cc3c(N)cccc3C[C@H]2O)CC1 (racemic)
PC-12 [1]
  Ratio Ki: 180
[4]
  Ki: 7660 nM
PC-12 [2]
  Ratio Ki: 200
[3]
  Ki: 6990 nM

## Cn1ccc(C(=O)C2CCN([C@@H]3Cc4ccccc4C[C@H]3O)CC2)cc1=O (racemic)
PC-12 [1]
  Ratio Ki: 32
[4]
  Ki: 3350 nM
PC-12 [2]
  Ratio Ki: 51
[3]
  Ki: 2120 nM

## Cn1cccc1C(=O)C1CCN([C@@H]2Cc3cccc(N)c3C[C@H]2O)CC1 (racemic)
PC-12 [1]
  Ratio Ki: 4.9
[4]
  Ki: 9240 nM
PC-12 [2]
  Ratio Ki: 4
[3]
  Ki: 11400 nM
